The text below walks through data of article PMC3158671 (Carbohydrate Research, 2011).

In general, Ki refers to a measure of affinity in units of concentration, obtained from inhibition or displacement. Higher therefore signals a looser hold on the target. By IC50 is commonly meant the point on the concentration scale where inhibition reaches its midpoint. Low readings indicate greater potency in that assay, high ones weaker potency in that assay.

Experiment [1] deals with α-galactosidase from green coffee beans (Coffea arabica, UniProt Q42656). The experiment can be described thus: Green coffee bean α-galactosidase inhibition. It counts as biochemical.
Experiment [2] concerns the target T1, human lysosomal β-galactosidase (Homo sapiens, UniProt P16278).
T1 sequence (P16278 29-677): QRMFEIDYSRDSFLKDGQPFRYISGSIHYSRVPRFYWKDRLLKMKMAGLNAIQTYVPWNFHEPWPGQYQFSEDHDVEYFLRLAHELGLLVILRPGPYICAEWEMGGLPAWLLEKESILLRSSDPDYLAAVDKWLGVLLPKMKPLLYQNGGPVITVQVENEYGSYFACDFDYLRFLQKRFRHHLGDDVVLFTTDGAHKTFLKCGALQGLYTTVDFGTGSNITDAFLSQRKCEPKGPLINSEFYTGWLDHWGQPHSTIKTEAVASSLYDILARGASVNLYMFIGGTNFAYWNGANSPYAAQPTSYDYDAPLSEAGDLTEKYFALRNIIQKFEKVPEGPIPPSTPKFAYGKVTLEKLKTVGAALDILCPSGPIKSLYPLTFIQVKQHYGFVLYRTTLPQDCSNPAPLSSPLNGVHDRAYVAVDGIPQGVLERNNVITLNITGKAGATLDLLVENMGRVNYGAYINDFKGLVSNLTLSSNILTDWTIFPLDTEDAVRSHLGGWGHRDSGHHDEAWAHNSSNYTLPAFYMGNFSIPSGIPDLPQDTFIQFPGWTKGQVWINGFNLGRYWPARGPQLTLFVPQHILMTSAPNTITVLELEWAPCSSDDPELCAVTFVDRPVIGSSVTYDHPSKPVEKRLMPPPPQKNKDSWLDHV
As to the kind of experiment: Human lysosomal β-galactosidase inhibition. It counts as biochemical.

The target in experiment [3] is T2, β-glucosidase/β-galactosidase from Agrobacterium sp. (Agrobacterium sp., UniProt P12614).
T2 sequence (P12614 1-459): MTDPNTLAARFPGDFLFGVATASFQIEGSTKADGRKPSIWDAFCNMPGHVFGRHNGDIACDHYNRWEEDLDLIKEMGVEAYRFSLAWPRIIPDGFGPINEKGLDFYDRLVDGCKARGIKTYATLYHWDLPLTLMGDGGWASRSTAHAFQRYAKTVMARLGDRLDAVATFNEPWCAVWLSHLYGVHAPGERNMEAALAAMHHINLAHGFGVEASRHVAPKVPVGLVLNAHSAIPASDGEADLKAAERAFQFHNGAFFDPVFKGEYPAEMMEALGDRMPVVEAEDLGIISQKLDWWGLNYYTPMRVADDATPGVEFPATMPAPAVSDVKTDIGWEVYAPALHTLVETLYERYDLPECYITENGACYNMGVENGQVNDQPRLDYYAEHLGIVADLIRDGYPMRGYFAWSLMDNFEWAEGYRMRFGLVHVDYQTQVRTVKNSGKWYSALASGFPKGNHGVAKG
As to the kind of experiment: Agrobacterium sp. β-galactosidase/-glucosidase inhibition. Format: biochemical.

In experiment [4] the target is β-galactosidase from E. coli (Escherichia coli, UniProt P00722). As to the kind of experiment: E. coli β-galactosidase inhibition. It counts as biochemical.
The target in experiment [5] is T3, β-galactosidase p.Arg483Pro mutation (Felis catus, UniProt O19015, R483P).
T3 sequence (O19015 30-669 R483P): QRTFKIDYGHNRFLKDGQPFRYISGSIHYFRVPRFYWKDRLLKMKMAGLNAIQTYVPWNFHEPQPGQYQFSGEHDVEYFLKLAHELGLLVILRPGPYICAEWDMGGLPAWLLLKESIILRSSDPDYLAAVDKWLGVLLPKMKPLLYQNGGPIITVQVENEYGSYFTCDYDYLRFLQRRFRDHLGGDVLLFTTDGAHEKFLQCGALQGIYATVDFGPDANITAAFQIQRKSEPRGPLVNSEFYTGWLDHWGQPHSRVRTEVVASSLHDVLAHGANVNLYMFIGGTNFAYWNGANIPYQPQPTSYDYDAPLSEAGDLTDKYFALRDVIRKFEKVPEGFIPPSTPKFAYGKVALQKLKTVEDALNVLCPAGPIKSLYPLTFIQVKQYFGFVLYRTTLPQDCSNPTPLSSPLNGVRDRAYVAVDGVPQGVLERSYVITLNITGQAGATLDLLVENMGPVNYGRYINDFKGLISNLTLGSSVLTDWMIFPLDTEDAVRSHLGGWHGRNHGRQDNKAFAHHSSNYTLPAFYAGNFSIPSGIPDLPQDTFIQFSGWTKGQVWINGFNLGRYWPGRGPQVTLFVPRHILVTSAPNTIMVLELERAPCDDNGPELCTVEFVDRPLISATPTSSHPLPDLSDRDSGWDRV
The experiment can be described thus: Intracellular β-galactosidase activity in GM1 gangliosidosis feline fibroblasts. Format: cell-based, cat. The settings on record: 5 days; for maximal increase of intracellular β-galactosidase activity: relative to DMSO treated cells. Summed up: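 GM1 gangliosidosis fibroblasts from an affected cat (β-galactosidase p.Arg483Pro) treated 5 days with escalating doses of test compound dissolved in DMSO. Cells lysed; intracellular β-galactosidase measured with fluorogenic 4-methylumbelliferyl β-D-galactopyranoside, β-N-acetylhexosaminidase also measured with MU substrate. Activity normalized to DMSO-treated cells.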

SMILES strings stand for the structures.

Chain of α-galactosidase from green coffee beans (Q42656 16-378): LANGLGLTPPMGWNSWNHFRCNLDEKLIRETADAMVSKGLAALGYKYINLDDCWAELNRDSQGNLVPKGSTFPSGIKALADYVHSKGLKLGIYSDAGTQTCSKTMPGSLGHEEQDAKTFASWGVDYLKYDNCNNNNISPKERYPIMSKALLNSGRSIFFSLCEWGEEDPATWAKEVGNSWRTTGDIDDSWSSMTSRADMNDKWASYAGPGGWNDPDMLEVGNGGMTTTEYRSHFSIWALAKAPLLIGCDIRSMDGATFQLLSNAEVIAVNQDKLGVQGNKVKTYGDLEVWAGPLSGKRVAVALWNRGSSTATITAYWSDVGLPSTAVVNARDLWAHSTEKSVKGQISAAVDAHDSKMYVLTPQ
Chain of β-galactosidase from E. coli (P00722 2-1024 limits assumed): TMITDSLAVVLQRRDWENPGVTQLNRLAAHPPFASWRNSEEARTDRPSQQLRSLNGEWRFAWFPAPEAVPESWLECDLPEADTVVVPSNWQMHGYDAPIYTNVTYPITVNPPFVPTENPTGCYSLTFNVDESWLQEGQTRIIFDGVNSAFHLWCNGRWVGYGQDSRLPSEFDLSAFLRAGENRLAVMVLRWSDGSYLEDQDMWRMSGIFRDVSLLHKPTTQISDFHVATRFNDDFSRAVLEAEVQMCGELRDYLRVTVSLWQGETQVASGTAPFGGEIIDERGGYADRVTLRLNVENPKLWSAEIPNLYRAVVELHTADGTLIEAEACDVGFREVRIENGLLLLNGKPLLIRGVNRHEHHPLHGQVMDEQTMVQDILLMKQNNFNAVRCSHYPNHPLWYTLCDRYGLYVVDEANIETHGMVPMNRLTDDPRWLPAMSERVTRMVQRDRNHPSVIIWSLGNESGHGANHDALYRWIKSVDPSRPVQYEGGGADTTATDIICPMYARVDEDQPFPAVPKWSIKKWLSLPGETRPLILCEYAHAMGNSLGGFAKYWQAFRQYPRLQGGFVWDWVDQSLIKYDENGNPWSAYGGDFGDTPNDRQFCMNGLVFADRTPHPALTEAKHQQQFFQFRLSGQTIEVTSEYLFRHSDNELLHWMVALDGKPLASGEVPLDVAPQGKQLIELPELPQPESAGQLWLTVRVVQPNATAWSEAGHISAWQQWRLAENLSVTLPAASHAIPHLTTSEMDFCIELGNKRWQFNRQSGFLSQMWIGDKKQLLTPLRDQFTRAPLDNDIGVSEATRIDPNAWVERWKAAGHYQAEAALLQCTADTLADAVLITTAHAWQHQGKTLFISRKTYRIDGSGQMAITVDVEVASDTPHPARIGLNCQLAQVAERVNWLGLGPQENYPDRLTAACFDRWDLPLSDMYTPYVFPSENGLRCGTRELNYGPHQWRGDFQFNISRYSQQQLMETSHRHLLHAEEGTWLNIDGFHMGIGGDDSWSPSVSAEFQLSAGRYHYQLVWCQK

On to `CN(C)c1cccc2c(S(=O)(=O)NCCCCCCN(CCCCCCNS(=O)(=O)c3cccc4c(N(C)C)cccc34)CCCCCCN3C[C@H](O)[C@@H](O)[C@@H](O)[C@H]3CO)cccc12` [Compound 13, N-Bis(dansylaminohexyl)aminohexyl-1,5-dideoxy-1,5-imino-D-galactitol], for which the Ki in experiment [1] stood at 530 nM; in experiment [3], 230 nM; in experiment [4] it was 120 nM. Moreover, in experiment [2], inhibition was half-maximal at 2700 nM (IC50). For the same compound, the “concentration at maximal increase of intracellular β-galactosidase activity” value (“concentration at maximal increase” for short) in experiment [5] turned out to be 3.0 µM. The “maximal increase of intracellular β-galactosidase activity” value in experiment [5] came to 1.8 fold.

For `CCCCCCCC(=O)N(CCCCCCNS(=O)(=O)c1cccc2c(N(C)C)cccc12)CCCCCCN1C[C@H](O)[C@@H](O)[C@@H](O)[C@H]1CO` [Compound 15, N-[(Dansylaminohexyl)-N-octanoylamino]hexyl-1,5-dideoxy-1,5-imino-D-galactitol], the Ki in experiment [1] was determined as 200 nM; in experiment [3], 28 nM; in experiment [4], 47 nM. Besides, the 50% inhibitory concentration (IC50) in experiment [2] turned out to be 1800 nM.

On to `CN(C)c1cccc2c(S(=O)(=O)NCCCCCCN(CCCCCCNS(=O)(=O)c3cccc4c(N(C)C)cccc34)C(=O)CCCCCN3C[C@H](O)[C@@H](O)[C@@H](O)[C@H]3CO)cccc12` [Compound 9, N-Bis(dansylaminohexyl)aminocarbonylpentyl-1,5-dideoxy-1,5-imino-D-galactitol], for which the Ki in experiment [1] was 2600 nM; in experiment [3], 630 nM; in experiment [4], 290 nM. In experiment [2], the IC50 amounted to 850 nM. The “concentration at maximal increase” value in experiment [5] was 2.1 µM. Also, the “maximal increase of intracellular β-galactosidase activity” value in experiment [5] stood at 1.5 fold.

`CN(C)c1cccc2c(S(=O)(=O)NCCCCCCNC(=O)CCCCCN3C[C@H](O)[C@@H](O)[C@@H](O)[C@H]3CO)cccc12` [Compound 8, N-(Dansylamino)hexylaminocarbonylpentyl-1,5-dideoxy-1,5-imino-D-galactitol] showed an IC50 in experiment [2] of 6200 nM. The compound also showed a Ki in experiment [3] of 450 nM. Also, in experiment [5], the “concentration at maximal increase” value is 258 µM, the “range of β-galactosidase activity enhancement” value is reported as “large range over which it enhanced β-galactosidase activity” and the “maximal increase of intracellular β-galactosidase activity” value was 1.7 fold.
